In publication PMC6683736 (The Journal of Cell Biology, 2019):

B1: GUK domain alone: Dlg1 GUK domain, 699–893 (protein, UniProt Q12959 699-893, looked up, fragment)
chain: YVLSYEPVNQQEVNYTRPVIILGPMKDRINDDLISEFPDKFGSCVPHTTRPKRDYEVDGRDYHFVTSREQMEKDIQEHKFIEAGQYNNHLYGTSVQSVREVAEKGKHCILDVSGNAIKRLQIAQLYPISIFIKPKSMENIMEMNKRLTEEQARKTFERAMKLEQEFTEHFTAIVQGDTLEDIYNQVKQIIEEQSG
modifications: GUK domain
B2: SGEF 1–414: N-terminal half of SGEF, ends just before DH-PH domain (protein)
chain: MDGESEVDFSSNSITPLWRRRSIPQPHQVLGRSKPRPQSYQSPNGLLITDFPVEDGGTLLAAQIPAQVPTASDSRTVHRSPLLLGAQRRAVANGGTASPEYRAASPRLRRPKSPKLPKAVPGGSPKSPANGAVTLPAPPPPPVLRPPRTPNAPAPCTPEEDLTGLTASPVPSPTANGLAANNDSPGSGSQSGRKAKDPERGLFPGPQKSSSEQKLPLQRLPSQENELLENPSVVLSTNSPAALKVGKQQIIPKSLASEIKISKSNNQNVEPHKRLLKVRSMVEGLGGPLGHAGEESEVDNDVDSPGSLRRGLRSTSYRRAVVSGFDFDSPTSSKKKNRMSQPVLKVVMEDKEKFSSLGRIKKKMLKGQGTFDGEENAVLYQNYKEKALDIDSDEESEPKEQKSDEKIVIHHKPL
modifications: left off: myc (inferred from the legends of Figures 2 and 3), end not stated, kept
B3: SGEF 1–400: minimum region required to bind Scribble and Dlg1, no catalytic activity (protein)
chain: MDGESEVDFSSNSITPLWRRRSIPQPHQVLGRSKPRPQSYQSPNGLLITDFPVEDGGTLLAAQIPAQVPTASDSRTVHRSPLLLGAQRRAVANGGTASPEYRAASPRLRRPKSPKLPKAVPGGSPKSPANGAVTLPAPPPPPVLRPPRTPNAPAPCTPEEDLTGLTASPVPSPTANGLAANNDSPGSGSQSGRKAKDPERGLFPGPQKSSSEQKLPLQRLPSQENELLENPSVVLSTNSPAALKVGKQQIIPKSLASEIKISKSNNQNVEPHKRLLKVRSMVEGLGGPLGHAGEESEVDNDVDSPGSLRRGLRSTSYRRAVVSGFDFDSPTSSKKKNRMSQPVLKVVMEDKEKFSSLGRIKKKMLKGQGTFDGEENAVLYQNYKEKALDIDSDEESEPKE
modifications: left off: myc (inferred from the legend of Figure 2), end not stated, kept
B4: SH3 domain by itself: Dlg1 SH3 domain, 536–636 (protein, UniProt Q12959 536-636, looked up, fragment)
chain: GQAVTIVAQYRPEEYSRFEAKIHDLREQMMNSSISSGSGSLRTSQKRSLYVRALFDYDKTKDSGLPSQGLNFKFGDILHVINASDDEWWQARQVTPDGESD
modifications: SH3 domain
B5: SGEF 1–227: SGEF deletion mutant, binds to Scribble but not to Dlg1 (protein)
chain: MDGESEVDFSSNSITPLWRRRSIPQPHQVLGRSKPRPQSYQSPNGLLITDFPVEDGGTLLAAQIPAQVPTASDSRTVHRSPLLLGAQRRAVANGGTASPEYRAASPRLRRPKSPKLPKAVPGGSPKSPANGAVTLPAPPPPPVLRPPRTPNAPAPCTPEEDLTGLTASPVPSPTANGLAANNDSPGSGSQSGRKAKDPERGLFPGPQKSSSEQKLPLQRLPSQENEL
modifications: left off: myc (inferred from the legends of Figures 1 and 2), end not stated, kept

Columns and labels:
[1] = system: MDCK cells; experiment: Actomyosin organization by IF; type: cell-based, canine
[2] = system: SGEF; experiment: Coimmunoprecipitation of Dlg1 constructs with SGEF, HEK293FT lysates; type: binding, Human; conditions: WB
How it was run: (§1)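 HEK293FT cells were co-transfected by calcium phosphate; medium was changed at 24 h and cells harvested at 48 h. Lysis was in Tris-HCl pH 7.4, MgCl2, 150 mM NaCl, 1% Triton X-100 and protease inhibitors. Equal protein was incubated with GFP-Trap beads for 1 h at 4°C, washed four times, then immunoblotted with anti-GFP and anti-myc (or anti-His).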

[3] = system: Scribble/SGEF/Dlg1 ternary complex; experiment: Coprecipitation of Scribble with GFP-Dlg1; type: binding; conditions: HA-Scribble and GFP-Dlg1 coexpressed, IP anti-GFP, HEK293
[4] = system: Dlg1; experiment: Coimmunoprecipitation of SGEF constructs with GFP-Dlg1, HEK293FT lysates; type: binding, Mouse; conditions: GFP-trap nanobodies, WB
How it was run: as §1

[5] = system: MDCK cells; experiment: Zigzag index of tight junctions; type: cell-based, canine; conditions: compared with SGEF KD; Fig. 9 J
[6] = system: MDCK cells; experiment: Height of MDCK monolayer, confocal XZ; type: cell-based, canine; conditions: average, n = 50 cells; Fig. 9 I
How it was run: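 Confocal XZ sections of confluent control, SGEF-knockdown and rescue MDCK monolayers were acquired on a Leica SP8. Cells were stained for E-cadherin, β-catenin and nuclei, or for F-actin and Hoechst, and monolayer height was measured.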

[7] = system: Xenopus embryos; experiment: Junctional localization in gastrula-stage embryos; type: in vivo, Xenopus laevis; conditions: live confocal, mNeon-tagged
How it was run: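 Embryos were microinjected in the animal hemisphere with mRNAs, either at the two-cell stage (each cell twice) or at the four-cell stage (once). They were raised to gastrula stage (10.5–12) and live-imaged by confocal. mNeon-tagged protein was coexpressed with BFP-ZO-1 (tight junction marker) and PLEKHA7-mCherry (adherens junction marker), and the junctional-to-cytosolic intensity ratio was quantified.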

[8] = system: Scribble; experiment: Coimmunoprecipitation of SGEF constructs with GFP-Scribble, HEK293FT lysates; type: binding, Human; conditions: GFP-trap nanobodies, WB

Molecule | interaction with SGEF [2] | interaction with Dlg1 [4] | cell height [6] [µm] | further results
Cc1ccc2c(c1)C(=O)C1(O)CCN(c3ccccc3)C1=N2 (stereo not shown) [blebbistatin, reference compound] |  |  |  | relative strength of effect on actomyosin array and stress fibers ([1]; 16 h, blebbistatin vs Y-27632): stronger effect than Y-27632
B1 | able to interact with SGEF |  |  | 
B2 |  | interacted efficiently with Dlg1 |  | formation of Scribble/SGEF/Dlg1 ternary complex [3]: minimum SGEF mutant that can mediate the formation of the Scribble/SGEF/Dlg1 complex
B3 |  | able to bind to Dlg1 | 2.57 ± 0.049 | zigzag index (in words) [5]: increased significantly; rescue of increased contractility ([1]; myosin II staining, SGEF KD background): able to rescue the increase in contractility
B4 | no detectable binding |  |  | 
B5 |  | did not interact with Dlg1 | 2.99 ± 0.065 | localization at apical junctional complex [7]: localized efficiently to the AJC; interaction with Scribble [8]: sufficient to interact with Scribble
